Assay results reported in ChEMBL document CHEMBL1671716, “Antimicrobial susceptibility patterns for recent clinical isolates of anaerobic bacteria in South Korea” (2010).
≈ marks a conversion by molar mass, not a printed value.

Columns and labels:
[1] = tested on: Parabacteroides distasonis; test: Antimicrobial activity against Bacteroides distasonis assessed as percent susceptible isolates after 48 hrs by agar dilution method; format: functional
Parvimonas micra = test: Antimicrobial activity against Peptostreptococcus micros after 48 hrs by agar dilution method; format: functional
Outline: (§1)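 CLSI agar dilution (M11-A7); inoculum 10^5 CFU applied by replicator; plates incubated anaerobically 48 h at 37°C. For piperacillin-tazobactam, tazobactam held constant at 4 μg/ml.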

Hoylesella oralis [2] = test: Antimicrobial activity against Prevotella oralis assessed as percent susceptible isolates after 48 hrs by agar dilution method; format: functional
Outline: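 CLSI agar dilution MIC testing of clinical isolates. 10^5 CFU spotted by replicator, plates incubated 48 h at 37°C in an anaerobic chamber. Susceptibility rates derived from the MICs.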

Fusobacterium nucleatum = test: Antimicrobial activity against Fusobacterium nucleatum after 48 hrs by agar dilution method; format: functional; outline: as §1
Hoylesella oralis [3] = test: Antimicrobial activity against Prevotella oralis assessed as percent resistant isolates after 48 hrs by agar dilution method; format: functional
Outline: (§2)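 CLSI agar dilution on recent Korean clinical anaerobe isolates. Inoculum 10^5 CFU per spot by replicator. Plates incubated in an anaerobic chamber at 37°C for 48 h. For piperacillin plus tazobactam, tazobactam was held constant at 4 μg/ml. Resistance and susceptibility rates derived from MICs.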

Schaalia meyeri = test: Antimicrobial activity against Actinomyces meyeri after 48 hrs by agar dilution method; format: functional
Outline: (§3)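 MICs on clinical anaerobe isolates by the CLSI agar dilution method. Inoculum of 10^5 CFU applied with a Steers replicator. Plates incubated 48 h at 37°C in an anaerobic chamber.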

Anaerococcus prevotii [4] = test: Antimicrobial activity against Anaerococcus prevotii after 48 hrs by agar dilution method; format: functional; outline: as §3
Bacteroides caccae [5] = test: Antimicrobial activity against Bacteroides caccae assessed as percent resistant isolates after 48 hrs by agar dilution method; format: functional; outline: as §2
Bacteroides caccae [6] = test: Antimicrobial activity against Bacteroides caccae assessed as percent susceptible isolates after 48 hrs by agar dilution method; format: functional
[7] = tested on: Parabacteroides distasonis; test: Antimicrobial activity against Bacteroides distasonis assessed as percent resistant isolates after 48 hrs by agar dilution method; format: functional; outline: as §2
Finegoldia magna [8] = test: Antimicrobial activity against Finegoldia magna assessed as percent resistant isolates after 48 hrs by agar dilution method; format: functional; outline: as §2
Schaalia odontolytica = test: Antimicrobial activity against Actinomyces odontolyticus after 48 hrs by agar dilution method; format: functional; outline: as §3
Actinomyces israelii = test: Antimicrobial activity against Actinomyces israelii after 48 hrs by agar dilution method; format: functional; outline: as §3
Bacteroides ovatus = test: Antimicrobial activity against Bacteroides ovatus assessed as percent resistant isolates after 48 hrs by agar dilution method; format: functional; outline: as §2
Finegoldia magna [9] = test: Antimicrobial activity against Finegoldia magna after 48 hrs by agar dilution method; format: functional; outline: as §1
Phocaeicola vulgatus [10] = test: Antimicrobial activity against Bacteroides vulgatus assessed as percent resistant isolates after 48 hrs by agar dilution method; format: functional; outline: as §2
Prevotella buccae [11] = test: Antimicrobial activity against Prevotella buccae assessed as percent resistant isolates after 48 hrs by agar dilution method; format: functional, Segatella buccae; outline: as §2
[12] = tested on: Bifidobacterium adolescentis; test: Antimicrobial activity against Bifidobacterium adolescentis after 48 hrs by agar dilution method; format: functional; outline: as §3
Bacteroides fragilis [13] = test: Antimicrobial activity against Bacteroides fragilis after 48 hrs by agar dilution method; format: functional; outline: as §3
Bifidobacterium sp. [14] = test: Antimicrobial activity against Bifidobacterium sp. after 48 hrs by agar dilution method; format: functional; outline: as §3
[15] = tested on: Peptostreptococcus anaerobius; test: Antimicrobial activity against Peptostreptococcus anaerobius assessed as percent susceptible isolates after 48 hrs by agar dilution method; format: functional; outline: as §2
Prevotella intermedia [16] = test: Antimicrobial activity against Prevotella intermedia after 48 hrs by agar dilution method; format: functional; outline: as §1
[17] = tested on: Parabacteroides distasonis; test: Antimicrobial activity against Bacteroides distasonis after 48 hrs by agar dilution method; format: functional; outline: as §3
Bacteroides caccae [18] = test: Antimicrobial activity against Bacteroides caccae after 48 hrs by agar dilution method; format: functional; outline: as §3
Phocaeicola vulgatus [19] = test: Antimicrobial activity against Bacteroides vulgatus assessed as percent susceptible isolates after 48 hrs by agar dilution method; format: functional
Bifidobacterium sp. [20] = test: Antimicrobial activity against Bifidobacterium sp. assessed as percent susceptible isolates after 48 hrs by agar dilution method; format: functional; outline: as §1
Anaerococcus prevotii [21] = test: Antimicrobial activity against Anaerococcus prevotii assessed as percent resistant isolates after 48 hrs by agar dilution method; format: functional; outline: as §2
Actinomyces naeslundii = test: Antimicrobial activity against Actinomyces naeslundii after 48 hrs by agar dilution method; format: functional; outline: as §3
Clostridioides difficile [22] = test: Antimicrobial activity against Clostridium difficile assessed as percent susceptible isolates after 48 hrs by agar dilution method; format: functional
Prevotella buccae [23] = test: Antimicrobial activity against Prevotella buccae assessed as percent susceptible isolates after 48 hrs by agar dilution method; format: functional, Segatella buccae; outline: as §1
Prevotella intermedia [24] = test: Antimicrobial activity against Prevotella intermedia assessed as percent resistant isolates after 48 hrs by agar dilution method; format: functional; outline: as §2
Prevotella bivia = test: Antimicrobial activity against Prevotella bivia after 48 hrs by agar dilution method; format: functional; outline: as §1
Finegoldia magna [25] = test: Antimicrobial activity against Finegoldia magna assessed as percent susceptible isolates after 48 hrs by agar dilution method; format: functional; outline: as §1
Anaerococcus prevotii [26] = test: Antimicrobial activity against Anaerococcus prevotii assessed as percent susceptible isolates after 48 hrs by agar dilution method; format: functional
[27] = tested on: Peptostreptococcus anaerobius; test: Antimicrobial activity against Peptostreptococcus anaerobius after 48 hrs by agar dilution method; format: functional; outline: as §1
Bacteroides fragilis [28] = test: Antimicrobial activity against Bacteroides fragilis assessed as percent susceptible isolates after 48 hrs by agar dilution method; format: functional
Phocaeicola vulgatus [29] = test: Antimicrobial activity against Bacteroides vulgatus after 48 hrs by agar dilution method; format: functional; outline: as §3
[30] = tested on: Peptoniphilus asaccharolyticus; test: Antimicrobial activity against Peptoniphilus asaccharolyticus assessed as percent susceptible isolates after 48 hrs by agar dilution method; format: functional; outline: as §1
Eubacterium sp. = test: Antimicrobial activity against Eubacterium sp. assessed as percent susceptible isolates after 48 hrs by agar dilution method; format: functional; outline: as §1
Fusobacterium necrogenes = test: Antimicrobial activity against Fusobacterium necrogenes after 48 hrs by agar dilution method; format: functional; outline: as §1
[31] = tested on: Bifidobacterium adolescentis; test: Antimicrobial activity against Bifidobacterium adolescentis assessed as percent susceptible isolates after 48 hrs by agar dilution method; format: functional
Clostridioides difficile [32] = test: Antimicrobial activity against Clostridium difficile assessed as percent resistant isolates after 48 hrs by agar dilution method; format: functional

Cc1ncc([N+](=O)[O-])n1CCO [METRONIDAZOLE]
Activity [1]: 100% | MIC50 (Parvimonas micra): 0.5 µg/mL (≈ 2.92 µM) | MIC90 (Parvimonas micra): 1 µg/mL (≈ 5.84 µM) | Activity (Hoylesella oralis [2]): 100% | MIC (Fusobacterium nucleatum): 0.13 µg/mL (≈ 0.76 µM) | Activity (Hoylesella oralis [3]): 0% | MIC50 (Schaalia meyeri): 16 µg/mL (≈ 93.5 µM) | MIC90 (Schaalia meyeri): > 128 µg/mL | MIC50 (Anaerococcus prevotii [4]): 1 µg/mL (≈ 5.84 µM) | MIC90 (Anaerococcus prevotii [4]): 1 µg/mL (≈ 5.84 µM) | Activity (Bacteroides caccae [5]): 0% | Activity (Bacteroides caccae [6]): 100% | Activity [7]: 0% | Activity (Finegoldia magna [8]): 0% | MIC50 (Schaalia odontolytica): 16 µg/mL (≈ 93.5 µM) | MIC90 (Schaalia odontolytica): > 128 µg/mL | MIC50 (Actinomyces israelii): 16 µg/mL (≈ 93.5 µM) | MIC90 (Actinomyces israelii): > 128 µg/mL | Activity (Bacteroides ovatus): 0% | MIC (Finegoldia magna [9]): 0.5 µg/mL (≈ 2.92 µM) | MIC50 (Finegoldia magna [9]): 0.5 µg/mL (≈ 2.92 µM) | MIC90 (Finegoldia magna [9]): 1 µg/mL (≈ 5.84 µM) | Activity (Phocaeicola vulgatus [10]): 0% | Activity (Prevotella buccae [11]): 0% | MIC50 [12]: 16 µg/mL (≈ 93.5 µM) | MIC90 [12]: > 128 µg/mL | MIC50 (Bacteroides fragilis [13]): 2 µg/mL (≈ 11.7 µM) | MIC90 (Bacteroides fragilis [13]): 2 µg/mL (≈ 11.7 µM) | MIC50 (Bifidobacterium sp. [14]): 16 µg/mL (≈ 93.5 µM) | MIC90 (Bifidobacterium sp. [14]): > 128 µg/mL | Activity [15]: 100% | MIC (Prevotella intermedia [16]): 0.5 µg/mL (≈ 2.92 µM) | MIC50 (Prevotella intermedia [16]): 0.5 µg/mL (≈ 2.92 µM) | MIC90 (Prevotella intermedia [16]): 2 µg/mL (≈ 11.7 µM) | MIC50 [17]: 2 µg/mL (≈ 11.7 µM) | MIC90 [17]: 2 µg/mL (≈ 11.7 µM) | MIC50 (Bacteroides caccae [18]): 2 µg/mL (≈ 11.7 µM) | MIC90 (Bacteroides caccae [18]): 2 µg/mL (≈ 11.7 µM) | Activity (Phocaeicola vulgatus [19]): 100% | Activity (Bifidobacterium sp. [20]): 46% | Activity (Anaerococcus prevotii [21]): 0% | MIC50 (Actinomyces naeslundii): 16 µg/mL (≈ 93.5 µM) | MIC90 (Actinomyces naeslundii): > 128 µg/mL | Activity (Clostridioides difficile [22]): 100% | Activity (Prevotella buccae [23]): 100% | Activity (Prevotella intermedia [24]): 0% | MIC50 (Prevotella bivia): 4 µg/mL (≈ 23.4 µM) | MIC90 (Prevotella bivia): 8 µg/mL (≈ 46.7 µM) | Activity (Finegoldia magna [25]): 100% | Activity (Anaerococcus prevotii [26]): 100% | MIC50 [27]: 0.5 µg/mL (≈ 2.92 µM) | MIC90 [27]: 1 µg/mL (≈ 5.84 µM) | Activity (Bacteroides fragilis [28]): 100% | MIC50 (Phocaeicola vulgatus [29]): 2 µg/mL (≈ 11.7 µM) | MIC90 (Phocaeicola vulgatus [29]): 2 µg/mL (≈ 11.7 µM) | Activity [30]: 100% | Activity (Eubacterium sp.): 46% | MIC (Fusobacterium necrogenes): 0.13 µg/mL (≈ 0.76 µM) | Activity [31]: 46% | Activity (Clostridioides difficile [32]): 0%
